# TRPC4 act – activators of mouse TRPC4 channel; B-score at 10 µM; hit rate 0.49% among 310,000; HEK293 TRPC4beta/mu-opioid, Fluo4 calcium fluorescence; active compounds read high; Q9QUQ5;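 active means B-score above 5 SD of library B-scores, and initial fluorescence ratio not above library mean plus 5 SD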;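 further: positive B-score marks a calcium rise read as TRPC4 activation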
# Target sequence (Q9QUQ5 whole entry, looked up): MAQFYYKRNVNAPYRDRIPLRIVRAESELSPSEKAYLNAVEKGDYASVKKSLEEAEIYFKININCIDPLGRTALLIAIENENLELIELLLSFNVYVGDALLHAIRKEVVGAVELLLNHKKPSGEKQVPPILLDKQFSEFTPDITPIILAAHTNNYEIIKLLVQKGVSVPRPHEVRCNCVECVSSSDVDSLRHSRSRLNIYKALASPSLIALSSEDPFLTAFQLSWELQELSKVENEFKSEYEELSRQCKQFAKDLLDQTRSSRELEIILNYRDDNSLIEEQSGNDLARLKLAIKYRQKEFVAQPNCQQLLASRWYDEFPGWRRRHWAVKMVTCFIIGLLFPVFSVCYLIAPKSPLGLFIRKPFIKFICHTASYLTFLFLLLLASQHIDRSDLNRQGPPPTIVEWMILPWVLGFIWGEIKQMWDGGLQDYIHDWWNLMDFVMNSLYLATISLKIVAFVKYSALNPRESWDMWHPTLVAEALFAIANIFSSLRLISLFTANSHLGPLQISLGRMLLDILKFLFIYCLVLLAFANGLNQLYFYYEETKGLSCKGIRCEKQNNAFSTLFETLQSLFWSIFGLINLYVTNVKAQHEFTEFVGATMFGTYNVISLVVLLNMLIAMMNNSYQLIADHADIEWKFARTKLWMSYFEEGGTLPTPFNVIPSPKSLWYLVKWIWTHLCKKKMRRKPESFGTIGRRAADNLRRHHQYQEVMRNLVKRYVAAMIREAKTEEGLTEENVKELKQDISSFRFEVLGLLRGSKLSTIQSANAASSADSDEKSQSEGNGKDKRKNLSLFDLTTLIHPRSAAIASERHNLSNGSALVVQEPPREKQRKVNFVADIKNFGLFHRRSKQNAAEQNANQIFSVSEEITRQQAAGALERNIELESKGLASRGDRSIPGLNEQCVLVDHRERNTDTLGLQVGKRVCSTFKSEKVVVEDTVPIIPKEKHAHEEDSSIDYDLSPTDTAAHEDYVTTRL
#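 Material: HEK293 stable line with TRPC4beta plus mu-opioid receptor; technique: Fluo4 calcium-sensitive dye fluorescence, kinetic, 1 Hz baseline; timing: Fluo4 dye loading 45 min at room temperature, 110 s recording; controls: assay buffer as low control, maximal DAMGO as high control; read-out: integrated baseline-normalised fluorescence ratio, converted to per-well B score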
# TRPC6 inh – mouse TRPC6 channel inhibition; Q61143; HEK293-TRPC6, membrane potential dye, ACh-evoked depolarization; active compounds read low; B-score at 10 µM; hit rate 1.1% among 310,000;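 active means B-score under library mean minus 3 SD, initial fluorescence not abnormally high, positive integrated signal ratio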;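 further: B-score derived from integrated fluorescence ratio over the kinetic read; more negative B-score means stronger inhibition of depolarization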
# TRPC6 act – activators of mouse TRPC6 channel | B-score at 10 µM | hit rate 0.13% among 310,000 | AID 2550 | HEK293-TRPC6 membrane potential dye fluorescence; active compounds read high | Q61143;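 active means B-score of the integrated fluorescence ratio above library mean plus 3 SD, and starting fluorescence ratio within library mean plus 5 SD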;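 further: higher score means more depolarization so channel activation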
# TRPC4 PAM – allosteric potentiators of mouse TRPC4 channel; B-score at 10 µM; hit rate 0.42% among 310,000; HEK293 TRPC4beta/mu-opioid, DAMGO EC20, Fluo-4 Ca2+ flux; active compounds read high;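 active means B-score of calcium response area above 5 SD of library B-scores, with initial fluorescence ratio within 5 SD of library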;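 further: B-score of integrated fluorescence ratio over time as area under calcium response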
# TRPC4 inh – inhibitors of mouse TRPC4 channel | Q9QUQ5 | HEK293 TRPC4beta/mu-opioid, DAMGO-evoked Fluo4 calcium flux; active compounds read low | B-score at 10 µM | hit rate 0.39% among 300,000 | AID 2247;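 active means B-score over 3 SD under the library average, no early fluorescence shift, positive overall ratio signal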
#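 Test system – stable TRPC4beta/mu-opioid receptor HEK293 cells · Probe or stimulus – DAMGO, a submaximal dose followed by a maximal one · Dosing – one concentration per compound · Signal – Fluo4 calcium fluorescence by kinetic imaging, 5 s 1 Hz baseline · Evaluation – per-well B score of integrated baseline-normalized Fluo4 ratio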
# TRPC4 sel inh 2 – second check of whether TRPC6 inhibitors also affect mouse TRPC4; shares compounds with TRPC6 inh; HEK293 TRPC4/MOR, membrane potential dye fluorescence; channel activated by saturating DAMGO dose; inhibition, % at 10 µM; hit rate 42% among 920;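 active means compounds whose fluorescence signal differed from control wells by over 3 SD, either direction, in both duplicate plates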
# TRPC4 spec – tests whether TRPC6 inhibitors also affect mouse TRPC4 | activity change, negative = inhibition, % at 10 µM | hit rate 61% among 920 | shares compounds with TRPC6 inh | HEK293 TRPC4/mu-opioid, membrane potential fluorescence;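 active means rise or fall in signal beyond 3 SD of buffer-only wells in both replicate plates, either sign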;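 further: integrated kinetic ratio of fluorescence range over baseline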
# HEK293 MPD ctr 2-1 – second check of TRPC6 inhibitor effects in parental HEK293 cells; shares compounds with TRPC6 inh; parental HEK293 membrane potential dye fluorescence; maximal acetylcholine challenge after compound addition; signal change vs control, % at 10 µM; hit rate 31% among 920;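 active means membrane potential signal moving either way by over 3 SD of the maximum-effect control, in both duplicate plates, meaning non-specific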
# HEK293 MPD ctr-1 – checks TRPC6 inhibitor effects in parental HEK293 cells | hit rate 60% among 920 | parental HEK293 membrane potential dye fluorescence | membrane potential signal change, % at 10 µM | shares compounds with TRPC6 inh;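 active means membrane potential signal shifting up or down by more than 3 SD of buffer-only wells, on both duplicate plates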
# HEK293 MPD ctr-2 – counter-screen for TRPC6 modulators: effect in parental HEK293 cells; shares compounds with TRPC6 inh; membrane potential dye fluorescence; membrane potential signal change, % at 10 µM; hit rate 51% among 2,400; AID 488924;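 active means membrane potential signal moves up or down beyond 5 SD from buffer-only wells, on both duplicate plates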
# HEK293 MPD ctr 2-2 – parental HEK293 nonspecific activity of TRPC6 modulators, second screen; shares compounds with TRPC6 inh; membrane potential dye fluorescence; after compound, maximal acetylcholine stimulation; inhibition, % at 10 µM; hit rate 14% among 2,400; AID 488926;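 active means membrane potential signal drops by more than 5 SD from the mean control signal, in both duplicate plates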;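 further: plate controls were acetylcholine ECmax control wells for no effect and buffer only wells for full effect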
# TRPC4 ctr mod – tests whether TRPC6 modulators also affect mouse TRPC4; shares compounds with TRPC6 inh; HEK293 TRPC4/mu-opioid, membrane potential fluorescence; percent change from control (negative = decrease, positive = increase), % at 10 µM; hit rate 69% among 2,400; AID 488927;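 active means membrane potential signal moved up or down beyond 5 SD of buffer control wells, in both duplicate plates, actives on both sides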;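 further: plate controls were assay buffer wells for no effect and DAMGO maximal-effect wells for full effect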
# TRPC4/MOR inh 2 – second selectivity test of TRPC6 modulators against mouse TRPC4; shares compounds with TRPC6 inh; HEK293 TRPC4/mu-opioid, membrane potential dye fluorescence; stimulated with maximal-effect DAMGO; inhibition, % at 10 µM; hit rate 55% among 2,400; AID 488928;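 active means drop in membrane potential signal beyond 5 SD of the control wells in both duplicate plates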;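 further: TRPC4 counter screen for TRPC6 hits run under conditions tuned for TRPC6 not TRPC4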
# TRPC6 block conf – confirmation of mouse TRPC6 inhibitors; shares compounds with TRPC6 inh; HEK293-TRPC6, membrane potential dye, ACh-evoked depolarization; inhibition, % at 10 µM; hit rate 43% among 3,300; AID 488960;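 active means fluorescence ratio falls more than 5 SD below the full-stimulation control mean, in both duplicate runs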;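 further: integrated fluorescence ratio of peak minus minimum over baseline after agonist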
# TRPC6 act confirm – confirmation of mouse TRPC6 activators | AID 488961 | activation, % at 10 µM | shares compounds with TRPC6 inh | HEK293-TRPC6 membrane potential dye fluorescence, FDSS | hit rate 11% among 2,800;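 active means ratio signal rise beyond 5 SD above unstimulated control wells' mean, seen in both duplicate runs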;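 further: plate controls were buffer EC0 wells for no effect and acetylcholine ECmax response for full effect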
# * hit, by the source's call; i = inactive; . = not tested or not shown. Compounds with a hit are over-represented: about 2.3% of the library has one in this group of screens.
SMILES,TRPC4 act,TRPC6 inh,TRPC6 act,TRPC4 PAM,TRPC4 inh,HEK293 MPD ctr-2,HEK293 MPD ctr 2-2,TRPC4 ctr mod,TRPC4/MOR inh 2,TRPC6 block conf,TRPC6 act confirm,others
O=[N+]([O-])c1cc(Cl)cc(/C=N/NC(=S)Nc2ccc(S(=O)(=O)N3CCOCC3)cc2)c1O,i,-7.6*,i,26*,i,.,.,.,.,i,i,TRPC4 sel inh 2=57%*;TRPC4 spec=-24%*;HEK293 MPD ctr 2-1=i;HEK293 MPD ctr-1=-274%*
Cc1cccc(N2C(=NC(=O)c3ccccc3)SC3CS(=O)(=O)CC32)c1 (centres undefined),i,i,i,i,i,.,.,.,.,.,.,
Cc1cc(N2CCN(c3ccc([N+](=O)[O-])c4cccnc34)CC2)c2ccccc2n1,i,i,i,i,i,.,.,.,.,.,.,
CN(C)C(CNc1ccc(S(C)(=O)=O)cc1[N+](=O)[O-])Cc1ccccc1 (centres undefined),i,-5.1*,i,i,i,i,i,i,32%*,i,i,
Cc1ccccc1N(C(=O)c1snc(C(N)=O)c1N)C(C(=O)NC1CCCCC1)c1ccc(O)cc1 (centres undefined),i,i,i,i,i,.,.,.,.,.,.,
CCN1CCN(c2c(C=O)c(Cl)nc3ccc(OC)cc23)CC1,78*,-7.5*,i,i,i,-276%*,72%*,i,54%*,58%*,i,
CCOCCN1CCN(C2c3ccccc3CSc3ccccc32)CC1 (centres undefined),i,-8.3*,i,i,i,.,.,.,.,i,.,TRPC4 sel inh 2=72%*;TRPC4 spec=18%*;HEK293 MPD ctr 2-1=i;HEK293 MPD ctr-1=9.5%*
COc1ccc(N2CCN(C3CCCCC3NS(=O)(=O)c3ccc(Cl)cc3)CC2)cc1 (centres undefined),i,i,i,15*,i,.,.,.,.,.,.,
CC1CCN(C(=O)c2cccc(S(=O)(=O)N3CCCCC3)c2)CC1,i,-8.3*,13*,i,i,108%*,i,20%*,i,73%*,106%*,
Nc1nc(-c2ccc(-n3nncc3-c3ccco3)cc2)cs1,i,i,i,i,-5*,.,.,.,.,.,.,
CCSc1nc2sc3c(c2c2nnc(SCC(=O)NCc4ccco4)n12)CCCC3,i,i,i,i,i,.,.,.,.,.,.,
CCCCOc1ccccc1NC(=O)CSc1nnnn1C(C)(C)C,i,i,12*,i,i,187%*,i,38%*,i,.,114%*,
O=C(O)COc1ccc(/C=C/c2nc3ccc([N+](=O)[O-])cc3s2)cc1,i,-8.5*,i,i,i,.,.,.,.,i,i,TRPC4 sel inh 2=i;TRPC4 spec=-30%*;HEK293 MPD ctr 2-1=i;HEK293 MPD ctr-1=-426%*
COc1ccc(NC2CCCN(C(=O)CCN3CCOCC3)C2)cc1 (centres undefined),i,i,i,i,i,.,.,.,.,.,.,
COC(=O)CSc1nc(-c2ccc(F)cc2)cc(C(F)(F)F)n1,i,i,i,i,i,.,.,.,.,.,.,
COCCCNC(=O)CCC(=O)Nc1ccc2nc(N3CCOCC3)cc(C)c2c1,i,-6.8*,i,i,i,.,.,.,.,64%*,i,TRPC4 sel inh 2=i;TRPC4 spec=-28%*;HEK293 MPD ctr 2-1=i;HEK293 MPD ctr-1=-360%*
COc1ccc(S(=O)(=O)N(C)c2nc3ccccc3n3c(CC(C)C)nnc23)cc1,i,i,i,i,i,.,.,.,.,.,.,
O=c1[nH]cnc2sc3c(c12)CCN(Cc1ccccc1)C3,i,i,i,i,i,.,.,.,.,.,.,
CSc1ccccc1NC(=O)C1CCN(S(C)(=O)=O)CC1,i,i,i,i,i,.,.,.,.,.,.,
CC12CCC(C(=O)Nc3c(Cl)cccc3Cl)(C(Br)C1=O)C2(C)C (centres undefined),i,-6.2*,i,i,i,i,i,i,i,i,i,
CCN(CC)CCCN(C(=O)c1ccco1)c1nc(-c2ccc(Cl)cc2)cs1,i,-7.5*,i,i,i,.,.,.,.,60%*,i,TRPC4 sel inh 2=26%*;TRPC4 spec=-13%*;HEK293 MPD ctr 2-1=i;HEK293 MPD ctr-1=-154%*
Cc1ccc(C(=O)C[n+]2cc(-c3ccc(C)cc3)n3c2CCCCC3)cc1,i,-5.4*,12*,i,i,265%*,i,48%*,42%*,51%*,90%*,
Cc1cc(N=Nc2ccccc2)c(NCC(O)C(O)C(O)CO)cc1C (centres undefined),i,-8.1*,i,i,i,.,.,.,.,80%*,i,TRPC4 sel inh 2=32%*;TRPC4 spec=-30%*;HEK293 MPD ctr 2-1=i;HEK293 MPD ctr-1=-542%*
COC(=O)[C@@H](Cc1ccccc1)NC(=O)[C@H]1CCC(=O)N1C(=O)OCc1ccccc1,i,i,i,i,i,.,.,.,.,.,.,
O=C1CC(c2ccc(F)cc2)CC(O)=C1C=NCCN1CCNCC1 (centres undefined),i,i,i,i,i,.,.,.,.,.,.,
NC(=O)COC(=O)c1ccc2noc(-c3ccccc3)c2c1,i,i,i,i,i,.,.,.,.,.,.,
Cc1cccn2c(=O)c3cc(C(=O)NCCN4CCOCC4)c(=N)n(CCN4CCOCC4)c3nc12,i,-7*,i,i,i,.,.,.,.,66%*,i,TRPC4 sel inh 2=72%*;TRPC4 spec=0.8%*;HEK293 MPD ctr 2-1=-124%*;HEK293 MPD ctr-1=i
CC(C)NC(=O)c1cc2ccccc2o1,i,i,i,i,i,.,.,.,.,.,.,
CC(Nc1cc(N2CCNCC2)ccc1[N+](=O)[O-])c1ccccc1 (centres undefined),75*,-7.1*,i,i,i,.,.,.,.,i,i,TRPC4 sel inh 2=72%*;TRPC4 spec=i;HEK293 MPD ctr 2-1=i;HEK293 MPD ctr-1=-182%*
O=c1c([N+](=O)[O-])c(NCCN2CCCCCC2)c2ccccc2n1-c1ccccc1,i,-6.3*,i,i,i,i,i,-16%*,80%*,50%*,i,

# Source: PubChem BioAssay
